Bioassay records: PubChem, several laboratories
M18AAP inhibitor: PfM18AAP inhibitors, malaria aminopeptidase, primary screen, biochemical, QFRET, recombinant enzyme; H-Glu-NHMec fluorogenic cleavage; inhibition, % at 7.35 µM; 1.2% of 290,000 active;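 active = inhibition above the campaign mean inhibition over all tested compounds plus 3 SD, cut at about 28% in these data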;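 also: 0% = plate median of test compound wells and 100% = 2 mM ZnCl2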
ZTA counter: counter-screen for EBNA-1 inhibitors: inhibitors of Epstein-Barr virus ZTA; inhibition, % at 11 µM; P03206; ZTA-DNA binding, fluorescence polarization; 0.15% of 320,000 active; in the data active = inhibition above about 33%
Target sequence (P03206 whole entry, looked up): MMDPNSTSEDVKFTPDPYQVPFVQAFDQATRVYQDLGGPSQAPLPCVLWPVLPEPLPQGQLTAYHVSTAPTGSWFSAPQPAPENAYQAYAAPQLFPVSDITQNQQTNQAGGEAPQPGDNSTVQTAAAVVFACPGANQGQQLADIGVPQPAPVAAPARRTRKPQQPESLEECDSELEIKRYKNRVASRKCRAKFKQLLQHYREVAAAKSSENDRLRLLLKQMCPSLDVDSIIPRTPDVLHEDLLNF
core dimer inh: inhibitors of HCV core protein dimerization, primary screen, biochemical, TR-FRET, high-throughput; TR-FRET GST/Flag-core106 dimerization, 1536-well; inhibition, % at 5 µM; 0.33% of 300,000 active;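 active = inhibition above the mean of all tested compounds plus 3 SD, set per screening campaign, cut at about 45% in these data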
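System – GST-tagged and Flag-tagged HCV core protein residues 1-106 · Repeats – one well for each compound · Technique – TR-FRET 671 and 617 nm emission · Doses – one concentration, 5 µM, in 0.5% DMSO · Times – 4 h, 22.5 °C incubation · Also added – Eu donor and XL665 acceptor anti-tag antibodies · Measure – percent inhibition of core106 dimerization signal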
ALR inh: inhibitors of human ALR sulfhydryl oxidase, primary screen, biochemical, H2O2 detection, HRP-luminol luminescence, single point. FAD-linked sulfhydryl oxidase ALR (Homo sapiens), P55789. purified ALR, DTT oxidation. inhibition, % (test concentration not listed). 3.8% of 290,000 active. AID 485317, 2010;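 active = mean replicate inhibition above about 79%, with every replicate also reaching it, limit read from the data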
Target sequence (P55789 whole entry, looked up): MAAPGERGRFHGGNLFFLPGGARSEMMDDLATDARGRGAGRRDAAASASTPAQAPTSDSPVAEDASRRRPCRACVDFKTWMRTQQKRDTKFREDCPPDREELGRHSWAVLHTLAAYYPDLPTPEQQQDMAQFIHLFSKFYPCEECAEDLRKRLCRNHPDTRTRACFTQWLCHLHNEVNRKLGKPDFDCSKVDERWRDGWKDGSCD
HCV NS3 hel inh: inhibitors of HCV NS3 helicase, primary screen, biochemical, Cy5 molecular beacon fluorescence. 0.56% of 290,000 active. NS3 helicase DNA unwinding. Hepatitis C virus NS3 helicase. AID 1800, 2009. inhibition, % at 10.9 µM;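 active = inhibition above the mean of all tested compounds plus 3 SD, set per campaign, cut at about 35% in these data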;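 also: 0% = DMSO wells and 100% = thioflavine S control wells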
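Material: hepatitis C virus NS3 helicase domain fragment enzyme; measured by: Cy5 fluorescence, 0 and 60 min reads; control set: DMSO and thioflavine S; incubation: 60 min unwinding reaction at 25 °C after ATP addition; read-out basis: % inhibition from 60/0 min fluorescence ratio, DMSO 0%, thioflavine S 100%; repeats: singlicate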
EBNA-1 inhibitor: EBNA-1 DNA-binding inhibitors, primary screen, biochemical, fluorescence polarization. inhibition, % at 14.8 µM. 0.34% of 300,000 active; in the data active = inhibition above about 28%
EBNA-1 inh conf: EBNA-1 DNA-binding inhibitors, retest, confirmation, biochemical, fluorescence polarization, triplicate | shares compounds with EBNA-1 inhibitor | Recombinant EBNA-1 DBD, Cy5-DNA fluorescence polarization | inhibition, % at 14.8 µM | 35% of 830 active | AID 2292, 2010;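 active = mean inhibition across replicates above a set limit taken from the earlier primary screen, cut at about 28% in these data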;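 also: plate controls were EBNA-1 protein with DMSO for no effect and wells lacking EBNA-1 for full effect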
ZTA counter trip: EBV Zta DNA binding inhibitors, counter-screen for EBNA-1 inhibitor project, biochemical, fluorescence polarization, triplicate. shares compounds with EBNA-1 inhibitor. Zta-ZRE DNA binding, Cy5 fluorescence polarization. inhibition, % at 11.1 µM. 830 tested, under 10 active. AID 2328, 2010;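 active = mean inhibition over triplicates above a set limit taken from the primary EBNA-1 screen, cut at about 37% in these data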;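 also: purified full length Zta protein with Cy5 labeled ZRE DNA probe; 0% = Zta with DMSO and 100% = wells lacking Zta protein; inhibitors lower polarization by freeing the labeled DNA probe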
Starred values were filed as active, the others as inactive; . = no result shown. A selection: hits, their analogues and other compounds. The true share with any hit is near 5.2%.

SMILES | M18AAP inhibitor | ZTA counter | core dimer inh | ALR inh | HCV NS3 hel inh | EBNA-1 inhibitor | EBNA-1 inh conf | ZTA counter trip
COc1ccc(Cc2nnc(NC(=O)Nc3ccccc3F)s2)cc1OC | -5.4 | 3.9 | 5.2 | -2.4 | -1.1 | 36.7* | 70.6* | 10.1
O=C(CC(Sc1n[nH]c(-c2ccccc2)n1)c1ccccc1)NCc1ccccc1 (centres undefined) | 1.7 | 2.0 | -4.3 | -2.7 | -3.2 | 32.8* | 9.8 | 8.6
O=C(Cn1nnc(-c2ccccc2NC(=O)c2ccccc2)n1)Nc1ccc2c(c1)OCCO2 | -9.9 | 9.9 | 2.2 | -18.3 | 6.4 | 61.3* | 60.5* | 4.2
CC(C)OCCCNC(=O)C(Cc1ccccc1)NS(=O)(=O)c1ccc2c(c1)CCC(=O)N2 (centres undefined) | 0.3 | 2.5 | -5.3 | -4.2 | 2.2 | -3.4 | . | .
O=C1N=C(N2CCCCC2)S/C1=C\c1cn[nH]c1-c1ccccc1 | -1.9 | 13.7 | 0.0 | 0.7 | 3.8 | 90.8* | 14.8 | 0.1
Cc1ccc(NC(=S)NC(=O)c2ccc(F)cc2)cc1S(=O)(=O)Nc1ccccc1Cl | -6.1 | 4.7 | 22.5 | 0.5 | 4.6 | 27.8* | -6.8 | -13.4
O=C(CCC(=O)Nc1ccc(Br)cc1)N/N=C/c1ccc(F)cc1 | -7.7 | 13.4 | 1.3 | -5.8 | 7.7 | 33.6* | 19.3 | 12.5
O=C(O)c1cccc(NC(=S)NC(=O)c2ccc(-c3ccccc3)cc2)c1 | -2.6 | 12.3 | 14.0 | 16.6 | 32.7 | 4.4 | . | .
CCS(=O)(=O)N1CCN(S(=O)(=O)c2ccc(S(=O)(=O)NC3CC3)cc2)CC1 | 2.7 | 18.8 | 1.0 | 4.8 | 5.3 | 47.8* | 43.6* | 16.2
COc1ccc(N2CC(O)=C(c3nc4ccccc4s3)C2=N)cc1 | -0.4 | -9.1 | 3.3 | -3.2 | 0.2 | 52.8* | 76.6* | 6.7
CS(=O)(=O)c1ccc(-c2cccc(NC(=O)c3ccc(Br)o3)c2)nn1 | . | -1.3 | -1.5 | -1.7 | . | 37.5* | 28.1* | -6.6
Cc1cc(C(=O)N/N=C/c2cc(N=Nc3ccccc3)ccc2O)n[nH]1 | -6.3 | 17.0 | -11.1 | . | 7.8 | 74.7* | -6.5 | 38.4*
CC(=O)N1CC(C)Sc2ccc(S(=O)(=O)NC3CCCCC3C)cc21 (centres undefined) | 2.3 | 17.2 | 0.4 | 0.7 | -4.7 | -1.9 | . | .
Cc1ccccc1OCC(=O)N/N=C/c1ccc([N+](=O)[O-])o1 | 3.1 | 15.4 | 12.8 | -111.7 | 35.5 | 3.1 | . | .
O=C1c2ccccc2C(=O)N1CCCCN(C(=O)c1cc2ccccc2oc1=O)c1ccc(Cl)cc1 | -14.1 | 0.9 | 11.9 | -4.3 | 25.3 | 36.6* | 0.4 | 18.6
COC(=O)C1=C(C)NC2=C(C(=O)c3ccccc32)C1c1cccc(OC)c1 (centres undefined) | -0.9 | -5.2 | -19.7 | 2.0 | -1.7 | 27.9* | 37.7* | 4.4
COc1cc(C)ccc1OCc1cc(C(=O)N2CCC(c3ccc(F)cc3)C2)no1 (centres undefined) | 14.9 | -0.8 | 4.6 | 0.4 | -12.0 | 31.0* | 2.3 | 14.7
O=C(Nc1ccc(S(=O)(=O)NCC2CCCO2)cc1)C1CC(=O)N(c2ccccc2)C1 (centres undefined) | 0.1 | 0.8 | -16.5 | -1.3 | 5.8 | -6.6 | . | .
Cc1oc(-c2cccc(Cl)c2)nc1CS(=O)(=O)CC(=O)NCCCN1CCOCC1 | -1.8 | 9.9 | 18.7 | 47.5 | 3.5 | -4.0 | . | .
Cc1cccc(NC(=O)CNC(=O)COc2ccc(C(=O)c3ccc(F)cc3)cc2)c1C | -6.4 | -17.6 | -7.0 | -1.9 | -5.3 | 41.5* | 5.8 | -2.3
COCCn1c(SCC(=O)Nc2cc(C)on2)nc2c(c1=O)SC(C)C2 (centres undefined) | -4.5 | 1.4 | -0.6 | . | -6.1 | -2.0 | . | .
